# An excerpt weighted towards active compounds, which were near 1% of everything screened.
# RAD52 anneal inh – blocks human RAD52 DNA annealing. AID 651710. P43351. recombinant RAD52 DNA annealing, FRET fluorescence. inhibition, % at 18.7 µM. 0.46% of 360,000 active;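 active = every replicate showing at least 50% inhibition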
# ERp5 block – blocks human ERp5 reductase activity on insulin. 0.05% of 350,000 active. inhibition, % at 9.99 µM. ERp5 insulin aggregation, absorbance 650 nm, 90 min. Q15084;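 active = mean replicate inhibition above about 25%, with every replicate also reaching it, limit read from the data, passing the limit was not always enough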
# CAL PDZ FP-1 – inhibitors of human CAL PDZ peptide binding. purified CAL PDZ, TMR-peptide fluorescence polarization, 1 h. Q9HD26. 0.92% of 300,000 active. inhibition, % at 24.9 µM;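 active = mean inhibition of at least 30% with at least half of replicates also reaching 30%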
# RAD54 branch – blocks human RAD54 Holliday junction branch migration | Q92698 | FAM/BHQ fluorescence | inhibition, % at 10.4 µM | 0.14% of 360,000 active | AID 602329;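 active = mean normalized replicate activity at least 40 and at least half of replicates scoring 40 or more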;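 also: inhibitors cause a drop in the FAM fluorescence signal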
# PDI turbidity – PDI (human) enzyme inhibition; 0.052% of 350,000 active; AID 588391; inhibition, % at 10 µM; PDI insulin aggregation turbidity, A650, 90 min; P07237;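 active = mean inhibition across replicates of 30% or more, whatever share of single replicates reach that level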
# CAL PDZ FP-2 – blocks peptide binding to human CAL PDZ domain. Q9HD26. purified CAL PDZ, TMR-peptide fluorescence polarization, 1 h. inhibition, % at 20 µM. 0.02% of 330,000 active;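 active = highest replicate inhibition of at least 40%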
#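 System: purified tagged CAL PDZ domain construct (CerCALP). Schedule: 1 h incubation at room temperature before polarization reading. Medium: 25 mM sodium phosphate pH 7.4, 150 mM NaCl, TCEP, IgG, Thesit. Read-out: percent inhibition from loss of millipolarization. Measured by: FP readout, S and P plane fluorescence. Probe or stimulus: fluorescent TMR peptide probe.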
# DNA binder FP – DNA binding artifact in RAD52 counter-screen. 8% of 1,000 active. AC50, µM. Salmon sperm DNA/acridine orange FP displacement. shares compounds with RAD52 anneal inh;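 active = fitted half-maximal concentration for signal loss at or below twice the highest dose tested, in every separate run, actives reach about 64 µM in these data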
# Numbers stand for hits; – = inactive; · = no result given; ! = a repeat was not active.
SMILES,RAD52 anneal inh,ERp5 block,CAL PDZ FP-1,RAD54 branch,PDI turbidity,CAL PDZ FP-2,DNA binder FP
O=C(Cc1ccccc1)N1CCCCN2[C@H](C1)[C@H](c1ccc(C#Cc3ccccc3)cc1)[C@@H]2CO,–,–,·,–,·,·,·
CN1[C@@H]2Cn3c(cccc3=O)[C@H]1[C@@H](C(=O)NCC1CC1)[C@@H]2CO,–,–,·,–,·,·,·
COc1ccc(-c2ccc([C@@H]3[C@@H](CO)N4CCCCN(C(=O)Cc5ccccc5)C[C@H]34)cc2)cc1,–,–,·,–,·,·,·
CC12CNCC(C)(CNC1)C2O (stereo not given),57.4,–,–,–,–,–,–
NCCc1cc(O)c(O)cc1O,90.3!,–,–,–,–,–,–

# Bioassay records (PubChem)
